# Only some compounds are listed: those with a hit (about 2.7% of all), similar ones and a draw of the others.
# MsrA inh: bovine MsrA enzyme inhibitors, primary screen, biochemical, absorbance, HTS; purified bovine MsrA, absorbance read-out; inhibition, % at 15.5 µM; actives 0.75% (n = 360,000); AID 651718, 2012; Methionine sulfoxide reductase A (Bos taurus);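 further: 0% = vehicle wells with enzyme and 100% = reference inhibitor wells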
# MsrA act: bovine MsrA enzyme activators, primary screen, biochemical, absorbance, HTS | Methionine sulfoxide reductase A (Bos taurus) | purified bovine MsrA, absorbance read-out | activation, % at 10.6 µM | actives 0.3% (n = 360,000) | AID 602163, 2012; in the data active means activation above about 7.5%;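 further: 0% = vehicle and 100% = reference activator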
# Rev-erbA mod: modulators of Rev-erb alpha DNA binding, primary screen, biochemical, FITC-DNA, fluorescence polarization, uHTS; activity, % at 10 µM; Rev-erbα–FITC-DNA binding, 90 min; actives 0.79% (n = 370,000); Nuclear receptor subfamily 1 group D member 1 (Homo sapiens), P20393;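 active means activity above about 14%, limit read from the data; passing the limit was not always enough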;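 further: 0% = DMSO wells with 35 nM protein and 100% = DMSO wells with 750 nM protein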
# Target sequence (P20393 whole entry, looked up): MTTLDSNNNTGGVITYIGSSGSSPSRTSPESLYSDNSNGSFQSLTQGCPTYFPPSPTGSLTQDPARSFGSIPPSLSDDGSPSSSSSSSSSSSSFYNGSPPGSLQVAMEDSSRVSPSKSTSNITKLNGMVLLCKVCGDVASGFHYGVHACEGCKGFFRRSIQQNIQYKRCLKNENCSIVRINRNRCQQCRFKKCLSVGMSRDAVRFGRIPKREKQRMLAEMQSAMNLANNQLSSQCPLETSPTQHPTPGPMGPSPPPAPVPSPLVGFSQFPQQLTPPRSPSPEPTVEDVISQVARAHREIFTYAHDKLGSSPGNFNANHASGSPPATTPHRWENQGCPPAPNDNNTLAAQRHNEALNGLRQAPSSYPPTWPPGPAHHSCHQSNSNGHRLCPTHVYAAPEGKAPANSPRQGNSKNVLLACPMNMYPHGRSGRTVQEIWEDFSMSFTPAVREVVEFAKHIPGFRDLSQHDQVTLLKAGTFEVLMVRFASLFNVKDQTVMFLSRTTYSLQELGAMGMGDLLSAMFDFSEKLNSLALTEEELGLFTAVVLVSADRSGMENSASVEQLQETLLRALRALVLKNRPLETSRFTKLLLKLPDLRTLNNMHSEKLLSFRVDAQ
# HGIII-sPLA2 inh: human group III sPLA2 inhibitors, primary screen, biochemical, QFRET, BODIPY PC-A2 liposome substrate; QFRET BODIPY PC-A2 liposome hydrolysis, fluorescence; inhibition, % at 12.2 µM; actives 0.56% (n = 370,000);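 active means inhibition above mean plus 3 SD of compounds lying within the high and low control bounds, cut at about 19% in these data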;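 further: 0% = median of test compound wells and 100% = no enzyme DMSO wells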
# ARFGAP1 inh: inhibitors of rat ARFGAP1 GAP activity, primary screen, biochemical, fluorescence polarization, GDP tracer | actives 0.26% (n = 360,000) | inhibition, % at 16.5 µM | Arfgap1-stimulated ARF1 GTP hydrolysis, GDP FP detection | ADP-ribosylation factor GTPase-activating protein 1 (Rattus norvegicus), Q62848;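 active means inhibition above a per-plate limit, mean inhibition of low control wells plus 3 SD, cut at about 25% in these data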;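 further: 0% = DMSO wells with enzyme and 100% = wells lacking Arfgap1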
#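 Material – truncated rat Arfgap1 GAP domain · Buffer or medium – HEPES-based buffer, pH 7.5 · Reagent – human ARF1(Δ1-17)-GTP substrate · Dosing – 16.5 µM single point, 1.26% DMSO · Schedule – GTP hydrolysis reaction 2 h at 25 °C · Technique – GDP detection by fluorescence polarization · Benchmarks – No-Arfgap1 wells (100%) versus DMSO full-reaction wells (0%) · Repeats – single replicate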
# ASAP1 inh: inhibitors of human ASAP1 ArfGAP activity, primary screen, biochemical, fluorescence polarization | AID 624377, 2012 | ASAP1-stimulated ARF1 GTP hydrolysis, GDP FP detection | Arf-GAP with SH3 domain, ANK repeat and PH domain-containing protein 1 (Homo sapiens), … | inhibition, % at 16.5 µM | actives 0.19% (n = 360,000); in the data active means inhibition above about 25%;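 further: 0% = vehicle with enzyme and substrate and 100% = no enzyme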
# MsrA conf: bovine MsrA inhibitors, retest, confirmation, biochemical, absorbance, HTS; shares compounds with MsrA inh; purified bovine MsrA, absorbance read-out; inhibition, % at 15.5 µM; actives 41% (n = 2,300);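 further: coupled to thioredoxin reductase with NADPH and selenocystamine and DMSO as substrate; 0% = vehicle only and 100% = full effect of reference inhibitor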
# * = called active by the depositor; . = no result given. Unless noted, no stated cut-off is given here; in the data, active means inhibition above about 4.5%; inactive means the rest.
SMILES,MsrA inh,MsrA act,Rev-erbA mod,HGIII-sPLA2 inh,ARFGAP1 inh,ASAP1 inh,MsrA conf
CCOC(=O)CSC1=NC(=O)/C(=C\c2ccc(OC(C)=O)cc2)S1,5.4*,-2.7,-1.6,-3.6,1.6,-7.1,2.4
O=C(NCCc1ccccc1)c1coc(=O)c(Br)c1,5.6*,-16.3,6.9,2.7,-3.1,10.4,6.5*
CCCN1CNc2c(c(=O)[nH]c(=S)n2CCc2c(Cl)cccc2Cl)C1,.,.,-0.3,4.2,.,.,.
Cc1cc(C)nc(NC2=NCC(=O)N2c2ccc3c(c2)OCCO3)n1,8.6*,-2.3,-1.4,6.3,13.5,-0.3,6.1*
CCOC(=O)[C@H]1[C@H]2COc3ccccc3[C@@H]2N2C(=O)c3cc(OC)ccc3NC(=O)[C@@]12C,-0.3,-5.9,-9.0,-5.8,9.3,8.8,.
Cn1nc(C(=O)NCC(=O)Nc2ccc(F)c(F)c2)ccc1=O,0.8,-9.4,-1.0,15.8,0.2,7.4,.
O=C(N/N=C/c1ccc([N+](=O)[O-])cc1)c1cc(C2CC2)[nH]n1,5.3*,-3.0,-5.3,4.0,-6.6,2.6,5.3*
CC(=O)N1CCN(C(=O)CCn2nnc3ccccc32)CC1,.,.,-0.5,0.1,.,.,.
CCN(CC)CCCN(C(=O)c1ccc(Br)cc1)c1nc(-c2ccc(OC)cc2)cs1,-0.8,-1.9,-5.2,-4.9,-3.1,0.3,.
CCOC(=O)c1cc2c(ccc3ccccc32)oc1=O,20.0*,-2.5,-4.4,11.2,6.9,2.0,13.4*
O=C(CN1CCCc2ccccc21)NCc1ccc(Cl)cc1,.,.,-0.5,12.2,.,.,.
COC1=C[C@H](C(=O)NCCOC(C)=O)[C@H](C)[C@@H](c2ccccc2)CC1=O,.,.,1.9,2.7,.,.,.
CCOc1ccc(-c2nnc(-c3ccncc3)o2)cc1OCC,4.9*,-3.6,-6.0,-1.1,2.0,8.3,1.7
Cc1ccc2[nH]c(=O)c(CN(Cc3cccnc3)Cc3nnnn3CC3CCCO3)cc2c1 (centres undefined),2.5,-4.7,3.6,3.9,1.5,-13.0,.
COc1cc(/C=C/C(=O)Nc2ccc(S(=O)(=O)Nc3ncccn3)cc2)ccc1OCC#N,4.9*,-5.4,6.5,-18.7,12.4,8.4,2.3
COc1cccc(Nc2cc(N3CCOCC3)c3nonc3c2[N+](=O)[O-])c1,-0.3,0.1,11.4,3.1,-1.8,-4.0,.
O=c1c2cc(Cl)ccc2oc2nc3n(c(=O)c12)CCCS3,8.9*,-1.9,2.8,4.8,-5.6,7.4,4.5
Cc1cccc(-n2c(C)cc(C=C(C#N)C#N)c2C)c1,-0.5,-1.3,19.9,-2.1,-2.4,-4.8,.
Cc1ccc(NC(=O)c2cccc3c2-c2ccccc2C3=O)c(C)c1,.,.,1.1,3.0,.,.,.
CCOC(=S)SCC(=O)Nc1nccs1,0.5,-2.3,-1.4,2.5,3.3,6.3,.
O=C(O)COc1ccccc1/C=N/Nc1ccc(S(=O)(=O)N2CCOCC2)cc1[N+](=O)[O-],4.9*,-5.4,3.7,-3.9,13.5,11.3,4.5
O=C(/C=C/c1ccccc1)OCc1ccccc1,.,.,-2.5,.,.,.,.
COC(=O)c1ccc(OCCOc2ccccc2)cc1,0.3,-2.6,-3.5,3.1,-7.2,2.3,.
CCc1ccc(CCNC(=O)OC2CC3CC2[C@H]2CCCCN2[C@H]3C)cc1 (some centres undefined),.,.,1.9,-0.6,.,.,.
Cc1c(NC(=S)N/N=C/c2ccc(N(C)C)cc2)c(=O)n(-c2ccccc2)n1C,5.0*,-5.7,-0.9,0.9,-3.6,14.1,4.6*
O=[N+]([O-])c1cc(S(=O)(=O)Nc2ccccc2)ccc1Nc1ccccc1,5.7*,-4.8,-2.0,-18.1,6.8,-22.3,3.8

# Screens as filed in PubChem BioAssay.
